# Assay results taken from ChEMBL document CHEMBL5032493, “Synthesis and Evaluation of PPARδ Agonists That Promote Osteogenesis in a Human Mesenchymal Stem Cell Culture and in a Mouse Model of Human Osteoporosis” (J Med Chem, 2021).
# The source made the active and inactive calls. No cut-off for these calls is given here.
# Key:
# [1] = system: Mesenchymal stem cells; experiment: Induction of osteogenesis differentiation in human Mesenchymal stem cells at 1 uM incubated for 21 days by Alizarin Red S staining-based microscopic analysis; format: functional, cell-based; conditions: time 21.0 day
# [2] = system: Mesenchymal stem cells; experiment: Induction of adipogenesis differentiation in human Mesenchymal stem cells at 1 uM incubated for 21 days by […] staining-based microscopic analysis; format: functional, cell-based; conditions: time 21.0 day
# [3] = system: Mesenchymal stem cells; experiment: Induction of adipogenesis differentiation in human Mesenchymal stem cells at 20 uM incubated for 21 days by […] staining-based microscopic analysis; format: functional, cell-based; conditions: time 21.0 day
# [4] = system: Mesenchymal stem cells; experiment: Induction of osteogenesis differentiation in human Mesenchymal stem cells at 10 uM incubated for 21 days by Alizarin Red S staining-based microscopic analysis; format: functional, cell-based; conditions: time 21.0 day
# [5] = system: Mesenchymal stem cells; experiment: Induction of adipogenesis differentiation in human Mesenchymal stem cells at 10 uM incubated for 21 days by […] staining-based microscopic analysis; format: functional, cell-based; conditions: time 21.0 day
# [6] = system: Mesenchymal stem cells; experiment: Induction of osteogenesis differentiation in human Mesenchymal stem cells at 20 uM incubated for 21 days by Alizarin Red S staining-based microscopic analysis; format: functional, cell-based; conditions: time 21.0 day
# [7] = molecular target: T1, Peroxisome proliferator-activated receptor delta (Homo sapiens, UniProt Q03181); experiment: Agonist activity at human PPARdelta transfected in COS-7 cells assessed luciferase activity measured after 24 hrs by cell based luciferase transactivation assay
# T1 sequence (Q03181 whole entry): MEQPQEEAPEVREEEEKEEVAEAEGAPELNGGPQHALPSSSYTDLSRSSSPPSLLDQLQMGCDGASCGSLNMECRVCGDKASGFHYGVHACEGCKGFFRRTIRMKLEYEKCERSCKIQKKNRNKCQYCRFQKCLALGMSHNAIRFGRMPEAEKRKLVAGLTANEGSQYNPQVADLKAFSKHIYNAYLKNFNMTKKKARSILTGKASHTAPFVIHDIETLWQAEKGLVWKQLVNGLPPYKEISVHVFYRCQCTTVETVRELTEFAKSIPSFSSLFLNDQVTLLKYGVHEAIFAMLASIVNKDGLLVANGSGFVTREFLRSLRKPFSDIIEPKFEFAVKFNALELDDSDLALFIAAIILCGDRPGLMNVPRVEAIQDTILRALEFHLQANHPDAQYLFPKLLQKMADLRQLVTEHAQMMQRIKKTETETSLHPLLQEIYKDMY
# [8] = molecular target: T2, Peroxisome proliferator-activated receptor alpha (Homo sapiens, UniProt Q07869); experiment: Agonist activity at human PPARalpha transfected in COS-7 cells assessed luciferase activity measured after 24 hrs by cell based luciferase transactivation assay; conditions: read-out: EC50
# T2 sequence (Q07869 whole entry): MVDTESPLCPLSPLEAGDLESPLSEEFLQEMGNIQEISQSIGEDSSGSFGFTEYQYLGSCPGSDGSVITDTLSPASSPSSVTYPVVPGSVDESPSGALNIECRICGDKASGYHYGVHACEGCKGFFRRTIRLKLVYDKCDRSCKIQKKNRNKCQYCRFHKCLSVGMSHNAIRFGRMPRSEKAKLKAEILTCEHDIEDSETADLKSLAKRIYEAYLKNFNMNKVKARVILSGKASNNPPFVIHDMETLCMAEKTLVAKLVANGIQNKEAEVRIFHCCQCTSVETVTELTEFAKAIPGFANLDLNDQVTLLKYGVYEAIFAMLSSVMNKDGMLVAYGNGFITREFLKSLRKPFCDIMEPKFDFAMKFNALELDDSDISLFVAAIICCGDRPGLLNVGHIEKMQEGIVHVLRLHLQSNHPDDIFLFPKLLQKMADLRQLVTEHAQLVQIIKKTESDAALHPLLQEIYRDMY
# Procedure, shortened: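 Transient transfection of COS-7 cells with human PPARα, PPARγ or PPARδ plus luciferase reporter; constitutive Renilla luciferase also read. Three or more independent experiments in triplicate (N ≥ 9).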
# [9] = molecular target: T3, Peroxisome proliferator-activated receptor gamma (Homo sapiens, UniProt P37231); experiment: Agonist activity at human PPARgamma transfected in COS-7 cells assessed luciferase activity measured after 24 hrs by cell based luciferase transactivation assay; conditions: read-out: EC50
# T3 sequence (P37231 whole entry): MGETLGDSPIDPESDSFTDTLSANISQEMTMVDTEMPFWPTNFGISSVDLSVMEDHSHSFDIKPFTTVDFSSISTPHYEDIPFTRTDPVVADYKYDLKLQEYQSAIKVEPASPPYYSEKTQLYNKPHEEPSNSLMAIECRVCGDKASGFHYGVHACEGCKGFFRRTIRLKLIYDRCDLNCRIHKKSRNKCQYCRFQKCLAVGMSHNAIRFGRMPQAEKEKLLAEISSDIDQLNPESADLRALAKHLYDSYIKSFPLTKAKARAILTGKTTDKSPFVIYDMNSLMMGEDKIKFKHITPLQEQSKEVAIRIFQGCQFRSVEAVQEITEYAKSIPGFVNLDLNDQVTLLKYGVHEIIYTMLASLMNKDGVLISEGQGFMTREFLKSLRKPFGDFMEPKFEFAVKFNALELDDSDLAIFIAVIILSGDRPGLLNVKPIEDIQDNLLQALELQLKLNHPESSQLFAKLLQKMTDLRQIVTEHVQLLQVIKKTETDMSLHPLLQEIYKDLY
# [10] = molecular target: T4, Peroxisome proliferator-activated receptor alpha (Homo sapiens) (UniProt Q07869); experiment: Agonist activity at human PPARalpha transfected in COS-7 cells assessed maximum luciferase activity measured after 24 hrs by cell based luciferase transactivation assay relative to gemfibrozil; conditions: filed as agonist
# T4 sequence (whole entry): T2 sequence (Q07869 whole entry)
# Procedure, shortened: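 Transient transfection of COS-7 cells with human PPARα, PPARγ or PPARδ plus luciferase reporter; constitutive Renilla luciferase also read. […] Three or more independent experiments in triplicate (N ≥ 9).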
Compound,Activity [1],Activity [2],Activity [3],Activity [4],Activity [5],Activity [6],EC50 [7] [µM],EC50 [8] [µM],EC50 [9] [µM],Emax [10] [%]
COC(=O)/C=C/c1ccc(OCc2sc(-c3ccc(C(F)(F)F)cc3)nc2C)cc1,inactive,Active,–,–,–,–,–,–,–,–
Cc1nn(-c2ccc(C(F)(F)F)cc2)nc1CNc1ccc(/C=C/C(=O)O)cc1,Active,Active,Active,Active,Active,Active,–,–,–,–
Cc1nn(-c2ccc(C(F)(F)F)cc2)nc1CN(C)c1ccc(/C=C/C(=O)O)cc1,Active,inactive,inactive,Active,inactive,Active,–,–,–,–
Cc1nc(-c2ccccc2)sc1CNc1ccc(/C=C/C(=O)O)cc1,Active,Active,–,inactive,Active,–,–,–,–,–
Cc1nc(-c2ccc(C(F)(F)F)cc2)sc1CN(Cc1sc(-c2ccc(C(F)(F)F)cc2)nc1C)c1ccc(/C=C/C(=O)O)cc1,Active,inactive,–,inactive,inactive,–,–,–,–,–
Cc1nc(-c2ccc(C(F)(F)F)cc2)sc1CSc1ccc(/C=C/C(=O)O)cc1,Active,inactive,–,Active,inactive,–,0.535,17.7,17,338
CCN(Cc1sc(-c2ccc(C(F)(F)F)cc2)nc1C)c1ccc(/C=C/C(=O)O)cc1,Active,Active,Active,Active,Active,Active,–,–,–,–
Cc1nc(-c2cccc(C(F)(F)F)c2)sc1CN(C)c1ccc(/C=C/C(=O)O)cc1,Active,inactive,Active,inactive,Active,inactive,–,–,–,–
CCc1cc(N(C)Cc2sc(-c3ccc(C(F)(F)F)cc3)nc2C)ccc1/C=C/C(=O)O,Active,Active,Active,Active,Active,Active,–,–,–,–
Cc1nc(-c2cccc(C(F)(F)F)c2)sc1CNc1ccc(/C=C/C(=O)O)cc1,inactive,Active,Active,inactive,Active,inactive,–,–,–,–
Cc1nc(-c2ccccc2)sc1COc1ccc(/C=C/C(=O)O)cc1,inactive,Active,–,inactive,Active,–,–,–,–,–
CCCN(Cc1sc(-c2ccc(C(F)(F)F)cc2)nc1C)c1ccc(/C=C/C(=O)O)cc1,Active,inactive,Active,Active,Active,inactive,–,–,–,–
Cc1ccc(C)c(OCCCC(C)(C)C(=O)O)c1 [GEMFIBROZIL],–,–,–,–,–,–,–,11.8,–,110
Cc1nc(-c2cccc(C(F)(F)F)c2)sc1COc1ccc(/C=C/C(=O)O)cc1,Active,Active,–,–,–,–,–,–,–,–
Cc1nc(-c2ccc(C(F)(F)F)cc2)sc1CNc1ccc(/C=C/C(=O)O)cc1,Active,inactive,Active,Active,Active,Active,1.22,6.01,–,377
Cc1nc(-c2ccc(C(F)(F)F)cc2)sc1CN(C)c1ccc(/C=C/C(=O)O)c(C(C)C)c1,Active,inactive,inactive,Active,inactive,Active,–,–,–,–
Cc1nc(-c2ccccc2)sc1CSc1ccc(/C=C/C(=O)O)cc1,Active,Active,–,inactive,Active,–,–,–,–,–
Cc1nc(-c2cccc(C(F)(F)F)c2)sc1CSc1ccc(/C=C/C(=O)O)cc1,Active,inactive,Active,inactive,Active,inactive,–,–,–,–
CN(CCOc1ccc(CC2SC(=O)NC2=O)cc1)c1ccccn1 (stereo not given),–,Active,–,–,Active,–,–,–,–,> 120
Cc1cc(/C=C/C(=O)O)ccc1N(C)Cc1sc(-c2ccc(C(F)(F)F)cc2)nc1C,Active,inactive,inactive,Active,inactive,Active,–,–,–,–
Cc1nc(-c2ccc(C(F)(F)F)c(F)c2)sc1CN(C(=O)OC(C)(C)C)c1ccc(/C=C/C(=O)O)cc1,Active,inactive,Active,inactive,Active,inactive,–,–,–,–
Cc1sc(-c2ccc(C(F)(F)F)cc2)nc1CN(C)c1ccc(/C=C/C(=O)O)cc1,Active,inactive,inactive,Active,inactive,inactive,–,–,–,–
Cc1nc(-c2ccc(C(F)(F)F)c(F)c2)sc1CN(C)c1ccc(/C=C/C(=O)O)cc1,Active,inactive,Active,inactive,inactive,inactive,–,–,–,–
Cc1nc(-c2ccc(C(F)(F)F)cc2)sc1CN(c1ccc(/C=C/C(=O)O)cc1)C(C)C,Active,inactive,inactive,Active,inactive,Active,–,–,–,–
Cc1nc(-c2ccccc2)sc1CN(C)c1ccc(/C=C/C(=O)O)cc1,Active,inactive,Active,inactive,Active,inactive,–,–,–,–
Cc1nc(-c2ccc(C(F)(F)F)c(F)c2)sc1CNc1ccc(/C=C/C(=O)O)cc1,Active,inactive,Active,inactive,Active,inactive,–,–,–,–
COC(=O)/C=C/c1ccc(OCc2sc(-c3cccc(C(F)(F)F)c3)nc2C)cc1,inactive,Active,–,–,–,–,–,–,–,–
